Test results from ChEMBL document CHEMBL1221302, “Discovery of imidazo[1,2-b]pyridazine derivatives as IKKbeta inhibitors. Part 1: Hit-to-lead study and structure-activity relationship” (Bioorg Med Chem Lett, 2010).

Columns and labels:
[1] = target: T1, Inhibitor of nuclear factor kappa-B kinase subunit beta (Homo sapiens, UniProt O14920); test: Inhibition of purified His-tagged IKK-beta after 15 mins
T1 sequence (O14920 whole entry): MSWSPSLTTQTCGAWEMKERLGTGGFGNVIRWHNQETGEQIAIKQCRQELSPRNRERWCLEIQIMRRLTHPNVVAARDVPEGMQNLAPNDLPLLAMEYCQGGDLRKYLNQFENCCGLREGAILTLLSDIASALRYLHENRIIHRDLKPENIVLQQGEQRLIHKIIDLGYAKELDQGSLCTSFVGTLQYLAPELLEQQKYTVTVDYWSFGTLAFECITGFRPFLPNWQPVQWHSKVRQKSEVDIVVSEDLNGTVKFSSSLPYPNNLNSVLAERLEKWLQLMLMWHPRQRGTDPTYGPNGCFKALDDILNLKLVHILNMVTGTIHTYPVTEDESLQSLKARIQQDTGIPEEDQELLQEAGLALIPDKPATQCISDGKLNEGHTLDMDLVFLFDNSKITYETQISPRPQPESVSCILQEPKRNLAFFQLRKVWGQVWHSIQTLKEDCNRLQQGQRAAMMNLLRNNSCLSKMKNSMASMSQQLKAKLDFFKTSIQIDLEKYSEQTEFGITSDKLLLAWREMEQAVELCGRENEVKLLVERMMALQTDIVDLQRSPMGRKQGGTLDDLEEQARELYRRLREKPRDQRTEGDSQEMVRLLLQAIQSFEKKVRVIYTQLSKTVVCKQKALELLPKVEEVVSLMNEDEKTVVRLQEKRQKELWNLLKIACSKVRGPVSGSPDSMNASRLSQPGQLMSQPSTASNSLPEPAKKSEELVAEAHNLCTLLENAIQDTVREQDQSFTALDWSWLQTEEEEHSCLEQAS

THP-1 = test: Antiinflammatory activity in human THP1 cells assessed as inhibition of LPS-induced TNFalpha production after 4 hrs by ELISA; format: functional, cell-based; conditions: THP-1, 4 h
In short: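 THP-1 cells primed 3–4 days with 100 nM calcitriol in RPMI-1640 containing 10% FBS, then cultured overnight without calcitriol. Resuspended in RPMI-1640 with 25 mM HEPES at 1.5×10^5 cells/mL. Compound and E. coli O111:B4 LPS added together, 4 h at 37 °C in 5% CO2. TNFα measured in the centrifuged supernatant by ELISA.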

[2] = target: T2, Inhibitor of nuclear factor kappa-B kinase subunit alpha (Homo sapiens, UniProt O15111); test: Inhibition of recombinant IKKalpha after 15 mins
T2 sequence (O15111 whole entry): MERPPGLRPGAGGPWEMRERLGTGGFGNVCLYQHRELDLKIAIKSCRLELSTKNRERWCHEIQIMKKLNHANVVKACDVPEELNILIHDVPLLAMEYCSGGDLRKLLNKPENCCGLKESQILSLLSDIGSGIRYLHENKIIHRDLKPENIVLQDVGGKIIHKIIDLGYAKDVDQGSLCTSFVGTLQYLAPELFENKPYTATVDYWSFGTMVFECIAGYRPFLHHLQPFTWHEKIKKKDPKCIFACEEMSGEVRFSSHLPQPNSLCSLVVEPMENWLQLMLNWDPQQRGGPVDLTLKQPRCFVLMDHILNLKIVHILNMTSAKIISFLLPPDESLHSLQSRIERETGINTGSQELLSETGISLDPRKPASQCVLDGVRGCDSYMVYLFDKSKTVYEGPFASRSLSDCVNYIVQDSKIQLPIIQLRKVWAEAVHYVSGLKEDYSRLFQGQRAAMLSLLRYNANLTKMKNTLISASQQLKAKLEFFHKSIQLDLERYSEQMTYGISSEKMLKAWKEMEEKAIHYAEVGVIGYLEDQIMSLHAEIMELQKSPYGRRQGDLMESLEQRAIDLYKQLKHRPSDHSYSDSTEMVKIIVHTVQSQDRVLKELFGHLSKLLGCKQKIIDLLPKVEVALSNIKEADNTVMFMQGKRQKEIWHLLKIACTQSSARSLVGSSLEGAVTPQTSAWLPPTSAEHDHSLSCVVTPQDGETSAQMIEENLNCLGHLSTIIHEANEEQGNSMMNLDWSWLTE

[3] = target: Cyclin-dependent kinase 2 (Homo sapiens, UniProt P24941); test: Inhibition of recombinant CDK2 after 15 mins
[4] = target: Glycogen synthase kinase-3 beta (Homo sapiens, UniProt P49841); test: Inhibition of recombinant GSK3-beta after 15 mins
In short: (§1)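 Each recombinant kinase was assayed with ATP at its own Km.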

[5] = target: Mitogen-activated protein kinase 10 (Homo sapiens, UniProt P53779); test: Inhibition of recombinant JNK3 after 15 mins; in short: as §1
[6] = target: Mitogen-activated protein kinase 14 (Homo sapiens, UniProt Q16539); test: Inhibition of recombinant p38alpha after 15 mins; in short: as §1
[7] = Apparent permeability of the compound at pH 7.4 by PAMPA method; format: ADME

Sequence of Glycogen synthase kinase-3 beta (P49841 whole entry): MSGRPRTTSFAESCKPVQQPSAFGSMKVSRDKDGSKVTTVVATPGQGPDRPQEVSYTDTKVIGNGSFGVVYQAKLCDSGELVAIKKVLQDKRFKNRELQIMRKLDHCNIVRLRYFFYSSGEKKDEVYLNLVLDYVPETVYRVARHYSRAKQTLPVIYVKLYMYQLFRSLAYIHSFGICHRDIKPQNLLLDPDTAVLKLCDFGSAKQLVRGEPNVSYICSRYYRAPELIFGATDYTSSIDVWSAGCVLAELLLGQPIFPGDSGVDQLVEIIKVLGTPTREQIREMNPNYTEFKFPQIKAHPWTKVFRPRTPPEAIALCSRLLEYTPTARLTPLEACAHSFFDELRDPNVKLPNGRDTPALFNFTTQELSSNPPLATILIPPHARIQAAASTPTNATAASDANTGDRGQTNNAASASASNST
Sequence of Mitogen-activated protein kinase 10 (P53779 whole entry): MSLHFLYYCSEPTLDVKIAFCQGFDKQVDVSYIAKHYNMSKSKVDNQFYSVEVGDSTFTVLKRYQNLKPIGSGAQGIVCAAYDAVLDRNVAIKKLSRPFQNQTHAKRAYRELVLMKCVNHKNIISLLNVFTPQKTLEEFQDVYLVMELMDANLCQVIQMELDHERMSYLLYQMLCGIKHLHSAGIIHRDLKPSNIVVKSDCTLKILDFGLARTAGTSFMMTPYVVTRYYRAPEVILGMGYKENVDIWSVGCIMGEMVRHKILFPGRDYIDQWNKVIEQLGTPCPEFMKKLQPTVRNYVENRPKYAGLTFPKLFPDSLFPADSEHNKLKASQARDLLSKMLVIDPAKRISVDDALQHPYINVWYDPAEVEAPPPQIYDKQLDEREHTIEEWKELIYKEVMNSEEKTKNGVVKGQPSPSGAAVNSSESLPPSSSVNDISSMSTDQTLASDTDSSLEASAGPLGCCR
Sequence of Mitogen-activated protein kinase 14 (Q16539 whole entry): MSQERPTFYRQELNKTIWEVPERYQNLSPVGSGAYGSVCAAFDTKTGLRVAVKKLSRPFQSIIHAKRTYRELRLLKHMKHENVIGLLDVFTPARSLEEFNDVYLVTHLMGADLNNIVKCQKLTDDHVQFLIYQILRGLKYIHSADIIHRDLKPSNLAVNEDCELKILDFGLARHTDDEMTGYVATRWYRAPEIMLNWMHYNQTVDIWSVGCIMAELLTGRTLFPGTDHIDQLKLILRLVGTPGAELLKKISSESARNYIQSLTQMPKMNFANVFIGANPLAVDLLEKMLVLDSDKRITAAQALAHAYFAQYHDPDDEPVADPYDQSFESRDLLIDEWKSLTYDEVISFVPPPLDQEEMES

Row | SMILES | IC50 [1] [µM] | IC50 (THP-1) [µM] | further results
1 | CN(C)CCNC(=O)c1ccc(-c2cnc3ccc(NCC4CC4)nn23)cc1 | 0.2 | 0.69 | IC50 [2]: > 100 µM; IC50 [3]: > 100 µM; IC50 [4]: > 100 µM; IC50 [5]: > 100 µM; IC50 [6]: > 100 µM; Papp [7]: > 50 ×10⁻⁶ cm/s
2 | O=C(NC[C@@H]1CCCN1)c1ccc(-c2cnc3ccc(N[C@H]4CC[C@H](O)CC4)nn23)cc1 |  | > 30 | 
3 | NC1CN(C(=O)c2ccc(-c3cnc4ccc(NCc5ccc(Cl)c(Cl)c5)nn34)cc2)C1 |  | > 30 | 
4 | O=C(NCCN1CCOCC1)c1ccc(-c2cnc3ccc(NCc4ccc(Cl)c(Cl)c4)nn23)cc1 | > 30 |  | 
5 | O=C(NCC1CCNCC1)c1ccc(-c2cnc3ccc(NCc4ccc(Cl)c(Cl)c4)nn23)cc1 |  | > 30 | 
6 | NCCNC(=O)c1ccc(-c2cnc3ccc(NCc4ccc(Cl)c(Cl)c4)nn23)cc1 |  | 2.4 | 
7 | CC(C)Nc1ccc2ncc(-c3ccc(C(=O)NC[C@@H]4CCCN4)cc3)n2n1 | 0.27 | 1.7 | 
8 | CCN(CC)CCNC(=O)c1ccc(-c2cnc3ccc(NCC4CC4)nn23)cc1 |  | 1.2 | 
9 | CN(C)CCNC(=O)c1ccc(-c2cnc3ccc(NCc4ccc(Cl)c(Cl)c4)nn23)cc1 |  | > 30 | IC50 [3]: > 100 µM; IC50 [4]: > 100 µM
10 | O=C(c1ccc(-c2cnc3ccc(NCc4ccc(Cl)c(Cl)c4)nn23)cc1)N1CCC(N2CCCC2)CC1 | 1.4 | > 30 | 
11 | O=C(NC[C@@H]1CCCN1)c1ccc(-c2cnc3ccc(N4CCC(O)CC4)nn23)cc1 | > 30 |  | 
12 | O=C(NC[C@@H]1CCCN1)c1ccc(-c2cnc3ccc(NCc4ccccc4)nn23)cc1 |  | 3.7 | 
13 | CC(C)(N)CNC(=O)c1ccc(-c2cnc3ccc(NCc4ccc(Cl)c(Cl)c4)nn23)cc1 |  | 6.5 | 
14 | O=C(NCCN1CCCC1)c1ccc(-c2cnc3ccc(NCc4ccc(Cl)c(Cl)c4)nn23)cc1 | 0.59 | > 30 | IC50 [2]: 4.6 µM; IC50 [3]: > 100 µM; IC50 [4]: > 100 µM; IC50 [5]: 90 µM; IC50 [6]: > 100 µM
15 | O=C(c1ccc(-c2cnc3ccc(NCC4CC4)nn23)cc1)N1CCC[C@@H]1CN1CCCC1 | 0.16 | 2.1 | 
16 | CN(C)CCCNC(=O)c1ccc(-c2cnc3ccc(NCc4ccc(Cl)c(Cl)c4)nn23)cc1 |  | > 30 | 
17 | O=C(NC1CCNC1)c1ccc(-c2cnc3ccc(NCc4ccc(Cl)c(Cl)c4)nn23)cc1 (stereo unspecified) |  | 6.5 | 
18 | CN1CCN(C(=O)c2ccc(-c3cnc4ccc(NCc5ccc(Cl)c(Cl)c5)nn34)cc2)CC1 |  | 12 | 
19 | O=C(c1ccc(-c2cnc3ccc(NCC4CC4)nn23)cc1)N1CCC[C@H]1CN1CCCC1 | 5.1 |  | 
20 | O=C(NC[C@@H]1CCCN1)c1ccc(-c2cnc3ccc(NCC4CC4)nn23)cc1 | 0.055 | 0.69 | IC50 [2]: 40 µM; IC50 [3]: > 100 µM; IC50 [4]: > 100 µM; IC50 [5]: > 100 µM; IC50 [6]: > 100 µM; Papp [7]: < 2 ×10⁻⁶ cm/s
21 | CN(C)CCN(C)C(=O)c1ccc(-c2cnc3ccc(NCc4ccc(Cl)c(Cl)c4)nn23)cc1 |  | 15 | 
22 | CN(C)CCN(C)C(=O)c1ccc(-c2cnc3ccc(NCC4CC4)nn23)cc1 |  | 2.4 | 
23 | CC(=O)NCCNc1ccc2ncc(-c3ccc(C(=O)NC[C@@H]4CCCN4)cc3)n2n1 |  | > 30 | 
24 | O=C(NC[C@@H]1CCCN1)c1ccc(-c2cnc3ccc(NCc4ccc(Cl)c(Cl)c4)nn23)cc1 | 0.32 | 4 | IC50 [2]: 2.2 µM; IC50 [3]: 95 µM; IC50 [4]: > 100 µM; IC50 [5]: > 100 µM; IC50 [6]: > 100 µM; Papp [7]: < 2 ×10⁻⁶ cm/s
